Assay results taken from ChEMBL document CHEMBL1123886 (J Med Chem, 1987).
Calls of active or inactive are those of the source. No cut-off for these calls is given here.

What was measured:
[1] = Lipophilicity (Rm).; format: physicochemical
[2] = The compound was evaluated for its acid dissociation constant; format: ADME
[3] = species: Mus musculus; experiment: Percent increase in life span of the drug treated tumor bearing animals vs nontreated tumor bearing controls was determined against P388/ADR cells;NA= not active; format: functional, organism-based
Method in brief: (§1)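 Mice were inoculated ip with 10^6 P388 or ADR/P388 cells. OD is the optimal dose in mg/kg per day. ILSmax is the % lifespan increase over untreated tumor-bearing controls at the OD; above 20% is significant. Long-term survival was scored at 50 days.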

[4] = system: P388/ADR; experiment: Optimal dose required to inhibit the P388/ADR cells in vivo after intraperitoneal administration.; format: functional, Mus musculus; design: unit: mg/kg/day
[5] = system: P388; experiment: Optimal dose required to inhibit the P388 intraperitoneal administration.; format: functional, Mus musculus; design: unit: mg/kg/day
[6] = system: P388; experiment: Percent increase in life span of the drug-treated tumor-bearing animals vs nontreated tumor-bearing controls with P388 leukemia cells.; format: functional, Mus musculus
Method in brief: (§2)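 Groups of 6. Optimal dose is in mg/kg per day. ILSmax is the % lifespan increase over untreated tumor-bearing controls at the optimal dose; above 20% counted significant. Cures are 50-day survivors.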

[7] = system: poly[d(A-T)]; experiment: Binding constant for poly[d(A-T)] by ethidium bromide displacement
[8] = system: HCT-8; experiment: Ability to inhibit the growth of human colon tumor HCT-8 cells in vitro.; format: functional, cell-based
Method in brief: (§3)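 Cultured leukemia L1210 or human colon tumor HCT-8 cells were exposed to drug for 40 h.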

[9] = system: L1210; experiment: Ability to inhibit the growth of leukemia L1210 cells in vitro.; format: functional, cell-based; conditions: Mus musculus; method in brief: as §3
[10] = system: Lewis lung carcinoma cell line; experiment: Optimal dose required to inhibit the LL Lewis lung carcinoma model cells in vivo administered intraperitoneally; format: functional, Mus musculus
Method in brief: (§4)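 Mice were inoculated iv with 10^6 Lewis lung carcinoma cells. OD is the optimal dose in mg/kg per day. Lifespan increase above 40% is significant, and long-term survival was scored at 60 days.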

[11] = system: Lewis lung carcinoma cell line; experiment: (§5) Optimal dose required to inhibit the LL (Lewis lung carcinoma model) cells in vivo administered intraperitoneally; NA= not active; format: functional, Mus musculus
Method in brief: (§6)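 Groups of 6. Optimal dose is in mg/kg per day. ILSmax is the % lifespan increase over untreated tumor-bearing controls at the optimal dose; above 40% counted significant. Cures are 60-day survivors.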

[12] = system: P388/ADR; experiment: Percent increase in life span, of the drug-treated tumor-bearing animals vs nontreated tumor-bearing controls with P388/ADR cells.; format: functional, Mus musculus; method in brief: as §2
[13] = system: Lewis lung carcinoma cell line; experiment: Percent increase in life span of the drug treated tumor bearing animals vs nontreated tumor bearing controls was determined against LL (Lewis lung carcinoma model) cells;NA= not active; format: functional, Mus musculus; method in brief: as §6
[14] = system: Lewis lung carcinoma cell line; experiment: as §5; format: functional, Mus musculus; method in brief: as §4; remark: listed apart in the source
[15] = system: P388; experiment: Optimal dose required to inhibit the P388 intraperitoneally; format: functional, Mus musculus; method in brief: as §2
[16] = system: Nucleic Acid; experiment: Binding constant (1/M) to poly[d(A-T)] by ethidium bromide displacement; format: nucleic-acid assay
[17] = system: P388; experiment: Percent increase in life span of the drug treated tumor bearing animals vs nontreated tumor bearing controls was determined against P388 leukemia cells; NA = not active; format: functional; conditions: Mus musculus; method in brief: as §1
[18] = system: Lewis lung carcinoma cell line; experiment: Optimal dose to inhibit the LL (Lewis lung carcinoma model) cells in vivo after intraperitoneal administration.; format: functional, Mus musculus; design: unit: mg/kg/day; method in brief: as §4

Row | Compound | Rm [1] | pKa [2] | ILS max [3] | OD [4] | OD [5] | ILS max [6] | Log K [7] | IC50 [8] [nM] | IC50 [9] [nM] | OD [10] | ILS max [11] | ILS max [12] | ILS max ([11]; Mus musculus) | ILS max [13] | OD [14] | OD [15] | Log K [16] | ILS max [17] | ILS max ([13]; Mus musculus) | OD [18]
1 | COc1cc(NP(=O)(OC)OC)ccc1Nc1c2ccccc2nc2ccccc12 | 0.37 | 8.21 | inactive | 8.9 | 8.9 | 67 | 6.18 |  |  |  |  |  |  |  |  |  |  |  |  | 
2 | CNc1cc(NC(=O)OC)ccc1Nc1c2ccccc2nc2ccccc12 | 0.51 | 7.95 |  | 45 | 30 | 132 | 6.35 | 290 | 284 | 30 | 112 | 50 |  |  |  |  |  |  |  | 
3 | COC(=O)Nc1ccc(Nc2c3ccccc3nc3ccccc23)c(N(C)C)c1 | 0.56 | 7.85 | inactive | 30 | 45 | 20 | 5.88 |  |  |  |  |  |  |  |  |  |  |  |  | 
4 | CNc1cc(NC(=O)OC)ccc1Nc1c2ccccc2nc2ccc(C)cc12 | 0.7 |  | inactive | 45 | 45 | 69 | 5.62 | 850 | 436 | 13.3 |  |  | inactive |  |  |  |  |  |  | 
5 | CNc1cc(NC(=O)OC)ccc1Nc1c2ccccc2nc2cc(C)ccc12 | 0.78 |  | inactive | 13.3 | 8.9 | 105 | 6.72 | 270 | 152 |  |  |  |  | 58 | 8.9 |  |  |  |  | 
6 | CNc1cc(NP(=O)(OC)OC)ccc1Nc1c2ccccc2nc2ccccc12 | 0.32 | 8.09 |  |  |  |  |  |  |  |  |  |  |  |  |  | 13.3 | 6.82 |  |  | 
7 | COP(=O)(Nc1ccc(Nc2c3ccccc3nc3ccccc23)c(N(C)C)c1)OC | 0.44 | 8.17 | inactive | 100 | 100 | 97 | 6.43 |  |  |  |  |  |  |  |  |  |  |  |  | 
8 | CC(=O)Nc1ccc(Nc2c3ccccc3nc3ccccc23)c(N(C)C)c1 | 0.57 | 7.59 | inactive | 100 | 65 |  | 5.58 |  |  |  |  |  |  |  |  |  |  | inactive |  | 
9 | COC(=O)Nc1ccc(Nc2c3ccccc3nc3ccccc23)c(OC)c1 | 0.5 | 7.93 |  | 45 | 30 | 86 | 6.24 |  |  |  |  | 33 |  |  |  |  |  |  |  | 
10 | CNc1cc(NC(C)=O)ccc1Nc1c2ccccc2nc2ccccc12 | 0.3 | 7.8 | inactive | 65 | 65 | 96 | 6.79 |  |  |  |  |  |  |  |  |  |  |  |  | 
11 | COc1cc(NC(C)=O)ccc1Nc1c2ccccc2nc2ccccc12 | 0.3 | 7.79 | inactive | 8.9 | 13.3 | 50 | 6.1 |  |  |  |  |  |  |  |  |  |  |  |  | 
12 | CNc1cc(NC(=O)OC)ccc1Nc1c2ccccc2nc2c(Cl)cccc12 | 0.42 |  |  | 45 | 30 | 30 | 6.3 | 4500 | 906 |  |  | 22 |  |  |  |  |  |  | inactive | 65
